pIC50: −log10 of the molar value.
Legend:
HCT-116 = experiment: Cytotoxicity against human HCT116 cells assessed as growth inhibition after 72 hrs by MTT assay; type: cell-based; conditions: HCT-116, 72 h
Outline: (§1)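 Cells cultured in DMEM or RPMI-1640 with 10% FBS, 2 mM L-glutamine and antibiotics at 37 °C, 5% CO2. Seeded at 2×10^4–4×10^4 cells/well and attached for 24 h before five serial 10-fold compound dilutions, final DMSO <0.2%. MTT at 72 h. IC50 interpolated between the two concentrations flanking 50% growth inhibition; single experiment.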

CAPAN-1 = experiment: Cytotoxicity against human Capan1 cells assessed as growth inhibition after 72 hrs by MTT assay; type: cell-based; conditions: CAPAN-1, 72 h; outline: as §1
L6 = experiment: Cytotoxicity against rat L6 cells assessed as reduction in cell viability after 70 hrs by Alamar blue assay; type: cell-based; conditions: L6, 70 h
Outline: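 L6 rat skeletal myoblasts were plated at 4000 cells/well in RPMI 1640 with L-glutamine and 10% FBS. Eleven 3-fold drug dilutions, 100 to 0.002 µg/ml. After 70 h, Alamar Blue was added for 2 h and fluorescence read (ex 536 nm, em 588 nm). IC50 by linear interpolation from sigmoid dose-inhibition curves.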

SW-620 = experiment: Cytotoxicity against human SW620 cells assessed as growth inhibition after 72 hrs by MTT assay; type: cell-based; conditions: SW-620, 72 h
Outline: (§2)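 Monolayers grown in DMEM or RPMI-1640 with 10% FBS, 2 mM L-glutamine and penicillin/streptomycin at 37 °C, 5% CO2. Seeded at 2×10^4–4×10^4 cells/well and attached for 24 h. Five serial 10-fold dilutions added, final DMSO <0.2%. MTT read-out at 72 h; percentage growth calculated. IC50 by linear interpolation between concentrations bracketing 50% growth; at least two biological replicates.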

K562 = experiment: Cytotoxicity against human K562 cells assessed as growth inhibition after 72 hrs by MTT assay; type: cell-based; conditions: K562, 72 h
HL-60 = experiment: Cytotoxicity against human HL60 cells assessed as growth inhibition after 72 hrs by MTT assay; type: cell-based; conditions: HL-60, 72 h
Plasmodium falciparum = experiment: Antiplasmodial activity against erythrocytic stage of Plasmodium falciparum NF54 assessed as reduction in [3H]hypoxanthine incorporation after 48 hrs by liquid scintillation counting method; type: functional, organism-based
Outline: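 Asexual blood-stage NF54 grown in hypoxanthine-free RPMI 1640 with HEPES, NaHCO3, neomycin and Albumax, using washed human A+ erythrocytes at 2.5% hematocrit and 0.3% parasitemia. Compounds were made as 10 mg/ml DMSO stocks and run as eleven 3-fold dilutions, 100 to 0.002 µg/ml. Incubation at 37 °C in 4% CO2, 3% O2, 93% N2. After 48 h, 0.5 µCi 3H-hypoxanthine was added for a further 24 h, then harvested and scintillation counted. IC50 by linear interpolation of sigmoidal curves; averages of 2–3 independent experiments.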

MCF7 [1] = experiment: Cytotoxicity against human MCF7 cells assessed as growth inhibition after 72 hrs by MTT assay; type: cell-based; conditions: MCF7, 72 h; outline: as §2
NCI-H460 [2] = experiment: Cytotoxicity against human NCI-H460 cells assessed as growth inhibition after 72 hrs by MTT assay; type: cell-based; conditions: NCI-H460, 72 h; outline: as §2
MCF7 [3] = experiment: Cytotoxicity against human MCF7 cells assessed as growth inhibition at 10 uM cotreated with G6PD inhibitor 6-AN after 72 hrs by MTT assay; type: cell-based; conditions: mcf7, 72 h
Outline: (§3)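 Adherent cells seeded at 2×10^4–4×10^4 cells/well and left 24 h, then treated with compound alone or together with 6-aminonicotinamide (always 10 µM, used to mimic G6PD deficiency). Final DMSO <0.2%. Growth measured by MTT after 72 h and expressed as percentage growth relative to untreated cells.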

NCI-H460 [4] = experiment: Cytotoxicity against human NCI-H460 cells assessed as growth inhibition at 10 uM cotreated with G6PD inhibitor 6-AN after 72 hrs by MTT assay; type: cell-based; conditions: nci-h460, 72 h; outline: as §3
A2780 = experiment: Cytotoxicity against human A2780 cells assessed as growth inhibition after 72 hrs by MTT assay; type: cell-based; conditions: A2780, 72 h; outline: as §2
[5] = Selectivity index, ratio of IC50 for rat L6 cells to IC50 for erythrocytic stage of Plasmodium falciparum NF54; type: toxicity; conditions: read-out: Ratio IC50
Outline: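 Ratio of the L6 cytotoxicity IC50 to the IC50 against P. falciparum NF54.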

[6] = Safety index, ratio of compound IC50 to primaquine IC50 for rat L6 cells; type: ADME, cell-based; conditions: read-out: Ratio IC50
[7] = Cytotoxicity against human MCF7 cells assessed as cell growth at 10 uM cotreated with G6PD inhibitor 6-AN after 72 hrs by MTT assay relative to control; type: cell-based; outline: as §3
[8] = Cytotoxicity against human MCF7 cells assessed as cell growth at 10 uM after 72 hrs by MTT assay relative to control; type: cell-based; conditions: read-out: Activity; outline: as §3

Row | SMILES | pIC50 (L6) | pIC50 (Plasmodium falciparum) | selectivity ratio [5] | further results
1 | COc1cc(NC(C)CCCNC(=O)NC(CC(C)C)C(=O)NC(c2ccccc2)c2ccccc2)c2ncccc2c1 (configuration not stated) | < 3.77 | 5.47 | > 50 | pIC50 (HCT-116): < 4.00; pIC50 (CAPAN-1): < 4.00; pIC50 (SW-620): < 4.00; pIC50 (K562): < 4.00; pIC50 (HL-60): < 4.00; pIC50 (MCF7 [1]): < 4.00; pIC50 (NCI-H460 [2]): < 4.00; growth inhibition (GI) (MCF7 [3]): Non-Toxic; growth inhibition (GI) (NCI-H460 [4]): Non-Toxic; pIC50 (A2780): 4.44
2 | COc1cc(NC(C)CCCNC(=O)NNC(=O)NCCNC(c2ccccc2)(c2ccccc2)c2ccccc2)c2ncccc2c1 (configuration not stated) | < 4.00 | 5.92 | > 83.3 | pIC50 (MCF7 [1]): 5.52; pIC50 (NCI-H460 [2]): 5.52; growth inhibition (GI) (MCF7 [3]): Toxic; growth inhibition (GI) (NCI-H460 [4]): Toxic; pIC50 (A2780): 6.00
3 | COc1cc(NC(C)CCCNC(=O)NC(C(=O)NC(c2ccccc2)c2ccccc2)c2ccc(Cl)cc2)c2ncccc2c1 (configuration not stated) | < 3.80 | 5.85 | > 114 | pIC50 (HCT-116): < 4.00; pIC50 (CAPAN-1): < 4.00; pIC50 (SW-620): 5.22; pIC50 (K562): < 4.00; pIC50 (HL-60): < 4.00; selectivity ratio [6]: 2.7; viability at 72 h, 10 µM [7]: 65%; pIC50 (MCF7 [1]): < 4.00; pIC50 (NCI-H460 [2]): < 4.00; viability at 72 h, 10 µM [8]: 80%; pIC50 (A2780): < 4.00
4 | COc1ccc(C(=NNC(=O)NCCCC(C)Nc2cc(OC)cc3cccnc23)c2ccc(OC)cc2)cc1 (configuration not stated) | < 3.74 | 5.62 to 5.64 | 78.3 | pIC50 (MCF7 [1]): 5.52 to 5.55; pIC50 (NCI-H460 [2]): < 4.00; growth inhibition (GI) (MCF7 [3]): Toxic; growth inhibition (GI) (NCI-H460 [4]): Toxic; pIC50 (A2780): 6.00
5 | COc1cc(NC(C)CCCNC(=O)NNC(=O)/C=C/c2ccc(C(F)(F)F)cc2)c2ncccc2c1 (configuration not stated) | 4.55 | < 4.71 | < 1.5 | 
6 | COc1cc(NC(C)CCCN)c2ncccc2c1 (configuration not stated) [PRIMAQUINE PHOSPHATE] | 4.23 | 5.82 | 39.7 | pIC50 (HCT-116): 4.35; pIC50 (CAPAN-1): 4.85; pIC50 (SW-620): 4.85; pIC50 (K562): 4.92; pIC50 (HL-60): 4.94; pIC50 (MCF7 [1]): 5.30; pIC50 (NCI-H460 [2]): 5.00; viability at 72 h, 10 µM [8]: 25%; pIC50 (A2780): 5.30
7 | COc1cc(NC(C)CCCNC(=O)NNC(=O)Nc2cccc(C(F)(F)F)c2)c2ncccc2c1 (configuration not stated) | 4.49 | 4.93 | 2.7 | 
8 | COc1cc(NC(C)CCCNC(=O)NC(c2ccccc2)c2ccc(Cl)cc2)c2ncccc2c1 (configuration not stated) | 3.85 | 5.37 | 32.6 | 
9 | COc1cc(NC(C)CCCNC(=O)/C=C/c2ccccc2)c2ncccc2c1 (configuration not stated) | 4.73 | 4.82 | 1.2 | 
10 | COc1cc(NC(C)CCCNC(=O)/C=C/c2ccccc2F)c2ncccc2c1 (configuration not stated) | 5.46 | 4.88 | 0.3 | 
11 | COc1cc(NC(C)CCCNC(=O)NNC(=O)Nc2cccc(Cl)c2)c2ncccc2c1 (configuration not stated) | 4.23 | 4.83 | 3.9 | 
12 | COc1ccc(/C(=N/NC(=O)NCCCC(C)Nc2cc(OC)cc3cccnc23)c2ccccc2)cc1 (configuration not stated) | < 3.71 | 5.39 | > 47.6 | 
13 | COc1cc(NC(C)CCCNC(=O)NCCCC(C)Nc2cc(OC)cc3cccnc23)c2ncccc2c1 (configuration not stated) | < 3.74 | 5.19 | > 28.1 | 
14 | COc1cc(NC(C)CCCNC(=O)NNC(=O)/C=C/c2cc(OC)c(OC)c(OC)c2)c2ncccc2c1 (configuration not stated) | 3.86 | 5.35 | 30.7 | 
15 | COc1cc(NC(C)CCCNC(=O)NNC(=O)Nc2ccc(Br)cc2)c2ncccc2c1 (configuration not stated) | 4.41 | 4.75 | 2.2 | 
16 | COc1cc(NC(C)CCCNC(=O)/C=C/c2cc(C(F)(F)F)cc(C(F)(F)F)c2)c2ncccc2c1 (configuration not stated) | 3.80 | 4.95 | 14 | 

Row | SMILES | pIC50 (L6) | pIC50 (Plasmodium falciparum) | selectivity ratio [5] | further results
17 | COc1cc(NC(C)CCCNC(=O)NC(C(=O)NC(c2ccccc2)c2ccc(Cl)cc2)c2ccccc2)c2ncccc2c1 (configuration not stated) | < 3.80 | 5.52 | > 53.3 | pIC50 (HCT-116): < 4.00; pIC50 (CAPAN-1): < 4.00; pIC50 (SW-620): < 4.00; pIC50 (K562): < 4.00; pIC50 (HL-60): < 4.00; pIC50 (MCF7 [1]): < 4.00; pIC50 (NCI-H460 [2]): < 4.00; growth inhibition (GI) (MCF7 [3]): Non-Toxic; growth inhibition (GI) (NCI-H460 [4]): Non-Toxic; pIC50 (A2780): < 4.00
18 | COc1cc(NC(C)CCCNC(=O)NC(C(=O)N(C)C(c2ccccc2)c2ccccc2)c2ccccc2)c2ncccc2c1 (configuration not stated) | < 3.85 | 5.19 | > 21.5 | pIC50 (HCT-116): < 4.00; pIC50 (CAPAN-1): < 4.00; pIC50 (SW-620): < 4.00; pIC50 (K562): < 4.00; pIC50 (HL-60): < 4.00; pIC50 (MCF7 [1]): < 4.00; pIC50 (NCI-H460 [2]): 4.19
19 | COc1cc(NC(C)CCCNC(=O)NC(C(=O)Nc2ccc(Br)cc2)c2ccc(Cl)cc2)c2ncccc2c1 (configuration not stated) | 4.27 | 5.49 | 16.9 | pIC50 (HCT-116): < 4.00; pIC50 (CAPAN-1): < 4.00; pIC50 (SW-620): 4.49; pIC50 (K562): < 4.00; pIC50 (HL-60): < 4.00; pIC50 (MCF7 [1]): 4.80; pIC50 (NCI-H460 [2]): 4.28
20 | COc1cc(NC(C)CCCNC(=O)/C=C/c2cc(OC)c(OC)c(OC)c2)c2ncccc2c1 (configuration not stated) | < 3.68 | 5.09 | > 25.9 | 
21 | COc1cc(NC(C)CCCNC(=O)NNC(=O)/C=C/c2ccccc2)c2ncccc2c1 (configuration not stated) | 4.86 | 4.76 | 0.8 | 
22 | COc1ccc(C(=NNC(=O)NNC(=O)NCCCC(C)Nc2cc(OC)cc3cccnc23)c2ccc(OC)cc2)cc1 (configuration not stated) | 3.87 | 5.66 to 5.72 | 61.9 | pIC50 (MCF7 [1]): 6.00 to 6.05; pIC50 (NCI-H460 [2]): 5.30; growth inhibition (GI) (MCF7 [3]): Toxic; growth inhibition (GI) (NCI-H460 [4]): Toxic; pIC50 (A2780): 7.22
23 | COc1cc(NC(C)CCCNC(=O)NNC(=O)/C=C/c2ccc(OC)c(OC)c2)c2ncccc2c1 (configuration not stated) | 4.43 | < 4.71 | < 1.9 | 
24 | COc1cc(NC(C)CCCNC(=O)/C=C/c2ccc(OC)c(OC)c2)c2ncccc2c1 (configuration not stated) | < 3.66 | 4.92 | > 18.5 | 
25 | COc1cc(NC(C)CCCNC(=O)NNC(=O)/C=C/c2ccc3c(c2)OCO3)c2ncccc2c1 (configuration not stated) | 4.81 | 4.69 | 0.8 | 
26 | COc1cc(NC(C)CCCNC(=O)NNC(=O)NC(c2ccccc2)c2ccc(Cl)cc2)c2ncccc2c1 (configuration not stated) | 5.08 | 5.12 | 1.1 | 
27 | COc1cc(NC(C)CCCNC(=O)Nc2cc(C(F)(F)F)cc(C(F)(F)F)c2)c2ncccc2c1 (configuration not stated) | 4.83 | 4.92 | 1.3 | 
28 | COc1cc(NC(C)CCCNC(=O)NNC(=O)/C(C)=C/c2ccccc2)c2ncccc2c1 (configuration not stated) | 4.44 | 4.64 | 1.6 | 
29 | COc1cc(NC(C)CCCNC(=O)NNC(=O)Nc2ccc(Cl)cc2)c2ncccc2c1 (configuration not stated) | 4.04 | 4.75 | 5.2 | 
30 | COc1cc(NC(C)CCCNC(=O)NNC(=O)/C=C/c2ccc(Cl)cc2)c2ncccc2c1 (configuration not stated) | 5.14 | 4.62 | 0.3 | 
31 | COc1ccc(/C(=N/NC(=O)NNC(=O)NCCCC(C)Nc2cc(OC)cc3cccnc23)c2ccccc2)cc1 (configuration not stated) | 4.80 | 5.25 | 2.9 | 

Reference: ChEMBL document CHEMBL4145525, “Machine learning prioritizes synthesis of primaquine ureidoamides with high antimalarial activity and attenuated cytotoxicity” (Eur J Med Chem, 2018)
